Measured values reported in ChEMBL document CHEMBL4622977, “A CNS-Targeting Prodrug Strategy for Nuclear Receptor Modulators” (J Med Chem, 2020).
Values belong to the molecule of their own block, whether it stands above or below them. Activity calls are given as the source filed them. No cut-off for these calls is given here.

Tests used:
[1] = in vivo; conditions: C57BL/6, mouse, brain/serum, ip, 9.14 umol/kg
[2] = mouse, in vivo, ip
[3] = AUC (0.5 to 6 hrs) in C57BL/6 mouse serum at 9.14 umol/kg, ip by LC-MS/MS analysis; format: ADME, organism-based; parameters: time upper 6 hr, dose 9.14 umol/kg, time lower 0.5 hr, route intraperitoneal; conditions: in vivo
Procedure, shortened: (§1)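 Male wild-type C57BL/6 mice (8−10 weeks, n=3 per time point) received parent drug or equimolar prodrug at […] i.p. in DMSO. Brain and serum were collected at 0.5, 2 and 6 h. Parent acid was quantified by LC-MS/MS against vehicle-tissue standard curves with d₆-sobetirome internal standard. AUC0.5–6 h was computed from the time course; mean ± SEM.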

[4] = AUC (0.5 to 6 hrs) in C57BL/6 mouse serum assessed as [4-(4-hydroxy-3-iodophenoxy)-3,5-diiodophenyl]acetic acid level at 9.14 umol/kg, ip by LC-MS/MS analysis; format: ADME, organism-based; parameters: dose 9.14 umol/kg, time 0.5-6 hr, route intraperitoneal; conditions: in vivo
Procedure, shortened: as §1

[5] = Brain to serum concentration ratio, Kp of the compound in C57BL/6 mouse assessed as [4-(4-hydroxy-3-iodophenoxy)-3,5-diiodophenyl]acetic acid level at 9.14 umol/kg, ip by LC-MS/MS analysis; format: ADME, organism-based
Procedure, shortened: (§2)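 Brain-to-serum ratio Kp was calculated from brain and serum parent-drug AUC0.5–6 h (ng/g*h). These AUCs came from male C57BL/6 mice (n=3 per time point) given parent drug or equimolar prodrug at […] i.p. in DMSO, sampled at 0.5, 2 and 6 h. Parent acid was quantified by LC-MS/MS with d₆-sobetirome internal standard.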

[6] = AUC (0.5 to 6 hrs) in C57BL/6 mouse brain assessed as [4-(4-hydroxy-3-iodophenoxy)-3,5-diiodophenyl]acetic acid level at 9.14 umol/kg, ip by LC-MS/MS analysis; format: ADME, organism-based; parameters: dose 9.14 umol/kg, time upper 6 hr, time lower 0.5 hr, route intraperitoneal; conditions: in vivo
Procedure, shortened: as §1

[7] = Prodrug conversion in C57BL/6 mouse brain assessed as [4-(4-hydroxy-3-iodophenoxy)-3,5-diiodophenyl]acetic acid level at 9.14 umol/kg, ip measured after 1 hr in presence of FAAH inhibitor PF-3845 by LC-MS/MS analysis; format: ADME, organism-based; conditions: in vivo
Procedure, shortened: (§3)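 Male C57BL/6 mice (n=3) received PF-3845 at 1 mg/kg i.p., then prodrug at […] i.p. 1 h later; comparators received prodrug alone. Vehicle was DMSO. Whole brain was taken 1 h after prodrug and homogenized in water with d₆-sobetirome internal standard. It was extracted with EtOAc/MeCN and parent acid was measured by LC-MS/MS; mean ± SEM, 2-tailed unpaired t test.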

[8] = Prodrug conversion in C57BL/6 mouse brain assessed as 2-(4-(4-hydroxy-3-isopropyl-5-((4-nitrophenyl)ethynyl)-benzyl)-3,5-dimethylphenoxy)acetic acid level at 9.14 umol/kg, ip measured after 1 hr in presence of FAAH inhibitor PF-3845 by LC-MS/MS analysis; format: ADME, organism-based; conditions: in vivo
Procedure, shortened: as §3

[9] = AUC (0.5 to 6 hrs) in C57BL/6 mouse serum assessed as 2-(4-(4-hydroxy-3-isopropyl-5-((4-nitrophenyl)ethynyl)-benzyl)-3,5-dimethylphenoxy)acetic acid level at 9.14 umol/kg, ip by LC-MS/MS analysis; format: ADME, organism-based; parameters: time 0.5-6 hr, dose 9.14 umol/kg, route intraperitoneal; conditions: in vivo
Procedure, shortened: as §1

[10] = AUC (0.5 to 6 hrs) in C57BL/6 mouse brain assessed as 2-(4-(4-hydroxy-3-isopropyl-5-((4-nitrophenyl)ethynyl)-benzyl)-3,5-dimethylphenoxy)acetic acid level at 9.14 umol/kg, ip by LC-MS/MS analysis; format: ADME, organism-based; parameters: time upper 6 hr, time lower 0.5 hr, dose 9.14 umol/kg, route intraperitoneal; conditions: in vivo
Procedure, shortened: as §1

[11] = Brain to serum concentration ratio, Kp of the compound in C57BL/6 mouse assessed as 2-(4-(4-hydroxy-3-isopropyl-5-((4-nitrophenyl)ethynyl)-benzyl)-3,5-dimethylphenoxy)acetic acid level at 9.14 umol/kg, ip by LC-MS/MS analysis; format: ADME, organism-based
Procedure, shortened: as §2

[12] = AUC (0.5 to 6 hrs) in C57BL/6 mouse serum assessed as bexarotene level at 9.14 umol/kg, ip by LC-MS/MS analysis; format: ADME, organism-based; parameters: dose 9.14 umol/kg, time 0.5-6 hr, route intraperitoneal; conditions: in vivo
Procedure, shortened: as §1

[13] = AUC (0.5 to 6 hrs) in C57BL/6 mouse brain assessed as bexarotene level at 9.14 umol/kg, ip by LC-MS/MS analysis; format: ADME, organism-based; parameters: dose 9.14 umol/kg, time 0.5-6 hr, route intraperitoneal; conditions: in vivo, BLD = below limit of detection
Procedure, shortened: as §1

[14] = Prodrug conversion in C57BL/6 mouse brain assessed as bexarotene level at 9.14 umol/kg, ip measured after 1 hr in presence of FAAH inhibitor PF-3845 by LC-MS/MS analysis; format: ADME, organism-based; conditions: in vivo
Procedure, shortened: as §3

[15] = system: Mus musculus; experiment: In vivo agonist activity at PPAR in C57BL/6 mouse assessed upregulation of Pgc1-alpha gene expression at 9.14 umol/kg, ip administered once daily for 7 days by Trizol reagent based RT-qPCR analysis; format: functional, organism-based
Procedure, shortened: (§4)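 Male C57BL/6 mice (n=5) were dosed once daily for 7 days i.p. with parent drug at […], equimolar prodrug, or vehicle. The vehicle was 1:1:8 Kolliphor:NMP:water. Target gene expression was compared between groups per tissue by 2-tailed unpaired t test.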

[16] = Renal toxicity in C57BL/6 mouse assessed effect on Fasn gene expression in kidney at 9.14 umol/kg, ip administered once daily for 7 days by Trizol reagent based RT-qPCR analysis; format: organism-based; conditions: in vivo, 168 h
Procedure, shortened: as §4

[17] = AUC (0.5 to 6 hrs) in C57BL/6 mouse brain assessed as GW7604 level at 9.14 umol/kg, ip by LC-MS/MS analysis; format: ADME, organism-based; parameters: time 0.5-6 hr, dose 9.14 umol/kg, route intraperitoneal; conditions: in vivo
Procedure, shortened: as §1

[18] = Brain to serum concentration ratio, Kp of the compound in C57BL/6 mouse assessed as GW7604 level at 9.14 umol/kg, ip by LC-MS/MS analysis; format: ADME, organism-based
Procedure, shortened: as §2

[19] = Prodrug conversion in C57BL/6 mouse brain assessed as GW7604 level at 9.14 umol/kg, ip measured after 1 hr in presence of FAAH inhibitor PF-3845 by LC-MS/MS analysis; format: ADME, organism-based; conditions: in vivo
Procedure, shortened: as §3

[20] = AUC (0.5 to 6 hrs) in C57BL/6 mouse serum assessed as GW7604 level at 9.14 umol/kg, ip by LC-MS/MS analysis; format: ADME, organism-based; parameters: time lower 0.5 hr, dose 9.14 umol/kg, time upper 6 hr, route intraperitoneal; conditions: in vivo
Procedure, shortened: as §1

[21] = AUC (0.5 to 6 hrs) in C57BL/6 mouse serum assessed as tesaglitazar level at 9.14 umol/kg, ip by LC-MS/MS analysis; format: ADME, organism-based; parameters: time lower 0.5 hr, dose 9.14 umol/kg, time upper 6 hr, route intraperitoneal; conditions: in vivo
Procedure, shortened: as §1

[22] = Prodrug conversion in C57BL/6 mouse brain assessed as tesaglitazar level at 9.14 umol/kg, ip measured after 1 hr in presence of FAAH inhibitor PF-3845 by LC-MS/MS analysis; format: ADME, organism-based; conditions: in vivo
Procedure, shortened: as §3

[23] = AUC (0.5 to 6 hrs) in C57BL/6 mouse brain assessed as tesaglitazar level at 9.14 umol/kg, ip by LC-MS/MS analysis; format: ADME, organism-based; parameters: time upper 6 hr, dose 9.14 umol/kg, time lower 0.5 hr, route intraperitoneal; conditions: in vivo
Procedure, shortened: as §1

[24] = Brain to serum concentration ratio, Kp of the compound in C57BL/6 mouse assessed as tesaglitazar level at 9.14 umol/kg, ip by LC-MS/MS analysis; format: ADME, organism-based
Procedure, shortened: as §2

Kp [1]: 0.018
AUC [2]: 41.8 ng·h/g
AUC [3]: 2330 ng·h/g
Compound: Cc1cc(SCc2sc(-c3ccc(C(F)(F)F)cc3)nc2C)ccc1OCC(=O)O [GW501516]

AUC [4]: 4020 ng·h/g
Kp [5]: 0.039
AUC [6]: 155.8 ng·h/g
Drug metabolism [7]: Metabolite_Detected
Compound: CNC(=O)Cc1cc(I)c(Oc2ccc(O)c(I)c2)c(I)c1

Drug metabolism [8]: Metabolite_Notdetected
AUC [9]: 49.5 ng·h/g
AUC [10]: 73.8 ng·h/g
Kp [11]: 1.5
Compound: CNC(=O)COc1cc(C)c(Cc2cc(C#Cc3ccc([N+](=O)[O-])cc3)c(O)c(C(C)C)c2)c(C)c1

AUC [12]: 4.933 ng·h/g
AUC [13]: Bld
Drug metabolism [14]: Metabolite_Notdetected
Compound: C=C(c1ccc(C(=O)NC)cc1)c1cc2c(cc1C)C(C)(C)CCC2(C)C

AUC [3]: 5108 ng·h/g
Compound: O=C(O)Cc1cc(I)c(Oc2ccc(O)c(I)c2)c(I)c1 [TIRATRICOL]

Kp [1]: 0.004
AUC [2]: 7.3 ng·h/g
AUC [3]: 2107 ng·h/g
Compound: CCO[C@@H](Cc1ccc(OCCc2ccc(OS(C)(=O)=O)cc2)cc1)C(=O)O [TESAGLITAZAR]
Activity [15]: inactive
Activity [16]: Toxic

AUC [17]: 18.03 ng·h/g
Kp [18]: 1.01
Drug metabolism [19]: Metabolite_Notdetected
AUC [20]: 17.77 ng·h/g
Compound: CC/C(=C(\c1ccc(O)cc1)c1ccc(/C=C/C(=O)NC)cc1)c1ccccc1

Kp [1]: 1.35
AUC [2]: 228.2 ng·h/g
AUC [3]: 169.3 ng·h/g
Compound: CC/C(=C(\c1ccc(O)cc1)c1ccc(/C=C/C(=O)O)cc1)c1ccccc1

AUC [21]: 374.1 ng·h/g
Drug metabolism [22]: Metabolite_Notdetected
AUC [23]: 21.9 ng·h/g
Kp [24]: 0.06
Compound: CCO[C@@H](Cc1ccc(OCCc2ccc(OS(C)(=O)=O)cc2)cc1)C(=O)NC
Activity [15]: Active
Activity [16]: Non-Toxic
